Data published in ChEMBL document CHEMBL4219055, “Structure-based design, synthesis, and biological evaluation of imidazo[1,2-b]pyridazine-based p38 MAP kinase inhibitors” (Bioorg Med Chem, 2018).
Converted amounts (≈) assume the structure as drawn.

Key:
[1] = Clearance in Crl:CD(SD) rat at 0.2 mg/kg, iv by LC-MS/MS analysis; format: ADME, organism-based; conditions: in vivo
Procedure, shortened: (§1)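 Rats were dosed i.v. at 0.2 mg/kg and p.o. at 3.0 mg/kg. Oral dosing was a suspension in 0.5% methyl cellulose or in corn oil, depending on the compound. Vd and CL came from i.v. dosing. Values are means of three animals.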

[2] = MRT in Crl:CD(SD) rat at 3 mg/kg, po by LC-MS/MS analysis; format: ADME, organism-based; conditions: in vivo; procedure, shortened: as §1
[3] = Metabolic stability in rat liver microsomes at 1 uM after 20 mins in presence of NADPH by HPLC analysis; format: ADME, microsome
[4] = AUC in Crl:CD(SD) rat at 3 mg/kg, po by LC-MS/MS analysis; format: ADME, organism-based; conditions: in vivo
Procedure, shortened: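 Rats dosed orally at 3.0 mg/kg as a suspension in either 0.5% methyl cellulose or corn oil, depending on the compound. […] AUCpo is reported as ng·h/mL and is the mean of measurements in three animals.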

[5] = Volume of distribution in Crl:CD(SD) rat at 0.2 mg/kg, iv by LC-MS/MS analysis; format: ADME, organism-based; conditions: in vivo; procedure, shortened: as §1
[6] = Tmax in Crl:CD(SD) rat at 3 mg/kg, po by LC-MS/MS analysis; format: ADME, organism-based; conditions: in vivo; procedure, shortened: as §1
[7] = Oral bioavailability in Crl:CD(SD) rat at 3 mg/kg by LC-MS/MS analysis; format: ADME, organism-based; conditions: in vivo; procedure, shortened: as §1
[8] = Retention time in human liver microsomes at 1 uM by HPLC analysis; format: ADME, microsome
Procedure, shortened: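 Incubated for 30 min with human liver microsomes. Parent and metabolites were analysed by HPLC and LC/MSⁿ, giving retention times, [M+H]⁺ and major fragment ions.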

[9] = Cmax in Crl:CD(SD) rat at 3 mg/kg, po by LC-MS/MS analysis; format: ADME, organism-based; design: dose 3 mg/kg, route oral; conditions: in vivo; procedure, shortened: as §1
[10] = Aqueous solubility in pH 6.8 buffer solution by HPLC analysis; format: physicochemical
[11] = Metabolic stability in human liver microsomes at 1 uM after 20 mins in presence of NADPH by HPLC analysis; format: ADME, microsome
[12] = pH 6.8 buffer solution, read-out: solubility

Compound: Cc1cc(-c2nc3cccnn3c2-c2ccnc(NC(=O)c3cc[n+]([O-])c(C)c3)c2)ccc1F
- clearance [1]: 10 mL/min/kg
- MRT [2]: 5.32 h
- remaining at 20 min, 1 µM [3]: 16 µL/min/mg
- AUC [4]: 703 ng·h/mL
- Vd [5]: 1.38 L/kg
- Tmax [6]: 2 h
- bioavailability [7]: 13.5%
- Retention_time [8]: 23 min
- Cmax [9]: 75 ng/mL
- solubility [10, 12]: 0.91 µg/mL (≈ 2 µM)

Compound: Cc1cc(-c2nc3cccnn3c2-c2ccnc(NC(=O)c3ccc(C)[n+]([O-])c3)c2)ccc1F
- remaining at 20 min, 1 µM [3]: 23 µL/min/mg
- solubility [10, 12]: 2.4 µg/mL (≈ 5.28 µM)

Compound: Cc1cc(C(=O)Nc2cc(-c3c(-c4ccc(F)c(C)c4)nc4cccnn34)ccn2)ccn1
- remaining at 20 min, 1 µM [3]: 65 µL/min/mg
- Stability [11]: 132 µL/min/mg
- Retention_time [8]: 33.4 min
- solubility [10, 12]: 0.15 µg/mL (≈ 0.342 µM)

Compound: Cc1cc(-c2nc3cccnn3c2-c2ccnc(NC(=O)c3cc[n+]([O-])c(C)c3)c2)ccc1F.O=S(=O)(O)O
- clearance [1]: 10 mL/min/kg
- MRT [2]: 5.63 h
- AUC [4]: 2130 ng·h/mL
- Vd [5]: 1.38 L/kg
- Tmax [6]: 1.67 h
- bioavailability [7]: 42.6%
- Cmax [9]: 190 ng/mL
- solubility ([10]; buffer): Insoluble

Compound: Cc1cc(-c2nc3cccnn3c2-c2ccnc(NC(=O)c3ccncc3)c2)ccc1F
- remaining at 20 min, 1 µM [3]: 75 µL/min/mg
- Stability [11]: 177 µL/min/mg
- solubility [10, 12]: 0.75 µg/mL (≈ 1.77 µM)

Compound: Cc1ccc(C(=O)Nc2cc(-c3c(-c4ccc(F)c(C)c4)nc4cccnn34)ccn2)cn1
- remaining at 20 min, 1 µM [3]: 53 µL/min/mg
- solubility [10, 12]: 0.38 µg/mL (≈ 0.867 µM)

Compound: Cc1cc(-c2nc3cccnn3c2-c2ccnc(NC(=O)c3cccnc3)c2)ccc1F
- remaining at 20 min, 1 µM [3]: 71 µL/min/mg
- solubility [10, 12]: 0.92 µg/mL (≈ 2.17 µM)
